XiGFP reactiv: reactivates the inactive X chromosome in mouse fibroblasts; XiGFP mouse fibroblasts, % GFP-positive cells imaging, 3 d; cells co-treated with 5-aza-dC sensitizer; scaled so ellipticine positive control = 100%; activation, % at 7.58 µM; 360,000 compounds, 0.055% hits;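 active = mean normalized replicate activation at least 10% and every replicate at or above 10%; inconclusive = only one of the two criteria met; inactive = mean below 10% and not all replicates reach 10%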;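 also: 0% = median of on-plate neutral control wells and 100% = ellipticine 6 µM median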
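material = 68-5-11 XiGFP fibroblast line | medium = DMEM plus 5-aza-dC sensitizer | schedule = 3 days compound exposure | benchmarks = positive control ellipticine, 6 µM final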
Wnt bcat act: activates Wnt/beta-catenin signaling in a reporter cell assay; activator, plate reader; 300,000 compounds, 1.2% hits; activation, % at 9.35 µM; in the data active = activation above about 30%, passing the limit was not always enough; inconclusive = no clear call, values can overlap the other calls;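 also: 0% = neutral control wells and 100% = positive control wells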
esBAF inh: SWI/SNF esBAF complex inhibition; mouse ES cells, Bmi1-luciferase knock-in reporter, 24 h; 100% = twice the neutral-well signal; reporter increase, % at 12.5 µM; 350,000 compounds, 2% hits; AID 602393; in the data active = activation above about 40%; inconclusive = no clear call, values can overlap the other calls;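 also: 0% = median of the plate's neutral control wells and 100% = double that signal; a rise in the Bmi1 reporter signal indicates esBAF inhibition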
CASP6 VEID inh: inhibitors of human caspase-6 | P55212 | purified caspase-6, Z-VEID-R110 cleavage fluorescence | inhibition, % at 12.5 µM | 350,000 compounds, 0.53% hits;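 active = mean inhibition across replicates at least about 35%, with every replicate also reaching that limit, limit read from the data; inconclusive = only one of the two criteria met; inactive = neither criterion met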;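 also: 0% = median of neutral control wells and 100% = no fluorescence left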
NSD2 HMT inh: NSD2 (human) methyltransferase inhibition | NSD2 peptide methylation, AlphaScreen, 120 min | 310,000 compounds, 0.54% hits | O96028 | inhibition, % at 12.5 µM; in the data active = inhibition above about 50%
Target sequence (O96028 whole entry, looked up): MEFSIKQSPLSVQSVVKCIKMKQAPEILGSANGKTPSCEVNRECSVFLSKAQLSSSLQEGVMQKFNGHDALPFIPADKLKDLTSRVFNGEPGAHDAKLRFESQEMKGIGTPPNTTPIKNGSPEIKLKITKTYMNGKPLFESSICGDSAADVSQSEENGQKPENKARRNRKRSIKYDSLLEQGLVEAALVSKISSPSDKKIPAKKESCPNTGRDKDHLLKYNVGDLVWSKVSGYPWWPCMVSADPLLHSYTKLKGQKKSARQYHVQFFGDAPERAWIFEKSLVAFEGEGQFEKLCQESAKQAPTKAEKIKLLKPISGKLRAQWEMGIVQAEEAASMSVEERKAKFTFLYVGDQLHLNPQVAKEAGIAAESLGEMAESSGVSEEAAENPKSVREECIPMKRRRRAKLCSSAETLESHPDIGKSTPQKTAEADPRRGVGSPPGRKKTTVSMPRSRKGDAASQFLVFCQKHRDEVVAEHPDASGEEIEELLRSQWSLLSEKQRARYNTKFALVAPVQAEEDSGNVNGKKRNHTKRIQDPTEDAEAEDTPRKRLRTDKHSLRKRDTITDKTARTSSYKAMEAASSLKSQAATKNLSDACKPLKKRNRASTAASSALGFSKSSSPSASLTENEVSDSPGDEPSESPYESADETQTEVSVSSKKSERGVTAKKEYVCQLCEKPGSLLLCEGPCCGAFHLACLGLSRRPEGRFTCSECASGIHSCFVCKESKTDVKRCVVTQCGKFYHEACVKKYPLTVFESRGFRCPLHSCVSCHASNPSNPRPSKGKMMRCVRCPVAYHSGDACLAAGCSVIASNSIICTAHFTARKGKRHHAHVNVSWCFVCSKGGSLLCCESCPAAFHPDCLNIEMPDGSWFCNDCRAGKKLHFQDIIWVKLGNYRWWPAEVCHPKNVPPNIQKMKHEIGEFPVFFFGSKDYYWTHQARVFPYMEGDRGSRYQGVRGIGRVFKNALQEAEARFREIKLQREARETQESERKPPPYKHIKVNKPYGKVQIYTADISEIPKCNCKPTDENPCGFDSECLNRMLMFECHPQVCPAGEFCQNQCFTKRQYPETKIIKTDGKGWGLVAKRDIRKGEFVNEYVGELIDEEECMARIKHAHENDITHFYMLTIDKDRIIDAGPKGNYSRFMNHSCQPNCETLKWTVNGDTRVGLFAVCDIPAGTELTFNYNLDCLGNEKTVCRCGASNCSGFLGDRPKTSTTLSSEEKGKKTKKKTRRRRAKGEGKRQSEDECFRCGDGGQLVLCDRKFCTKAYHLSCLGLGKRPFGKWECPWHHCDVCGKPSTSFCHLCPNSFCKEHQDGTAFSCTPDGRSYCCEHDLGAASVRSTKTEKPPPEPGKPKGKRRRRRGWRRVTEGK
MITF TRPM1 HTS: activators of MITF-driven TRPM1 promoter activity in SK-MEL-5 cells. SK-MEL-5 TRPM1-promoter luciferase, 24 h; % of positive control, neutral wells = 0. activation, % at 12.5 µM. 300,000 compounds, 0.75% hits;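 active = mean activation of at least 80% with every replicate also reaching 80%; inconclusive = mean reaches 80% but some replicate falls short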;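 also: 0% = neutral control wells and 100% = parthenolide positive control wells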
* = called active by the depositor. Compounds with a hit are over-represented: about 3% of the library has one in this group of screens.

`O=C(Nc1ccc(NC(=O)c2ccccc2Br)cc1)c1ccccc1` gave XiGFP reactiv 0, Wnt bcat act 3, esBAF inh 42*, CASP6 VEID inh 0, NSD2 HMT inh 16 and MITF TRPM1 HTS 27.
O=[N+]([O-])c1ccc(Cl)c(S(=O)(=O)Nc2cccc(-c3ccc(N4CCOCC4)nn3)c2)c1 was read as XiGFP reactiv 0, Wnt bcat act 10, esBAF inh 32, CASP6 VEID inh 5, NSD2 HMT inh 4 and MITF TRPM1 HTS 86*.
`Cc1noc(C)c1C(=O)Nc1nc2ccc(F)cc2s1` gave XiGFP reactiv 0, Wnt bcat act 59*, esBAF inh 52*, CASP6 VEID inh 9, NSD2 HMT inh 0 and MITF TRPM1 HTS 66.
For CCN(CCO)Cc1csc2cccc(Br)c12 the results were NSD2 HMT inh 3 and MITF TRPM1 HTS -4.
CN1[C@@H]2c3ccc(-c4ccc(F)cc4)c(=O)n3C[C@@H]2[C@@H](CO)[C@@H]1C(=O)Nc1ccccc1 was read as XiGFP reactiv 0, esBAF inh 1 and CASP6 VEID inh -2.
For COc1ccc(Oc2nc(Oc3ccc(OC)cc3)nc(Oc3ccc(OC)cc3)n2)cc1 the results were Wnt bcat act -4, esBAF inh -5 and NSD2 HMT inh -2.
Screening O=C(Nc1ccn(-c2ccccc2)n1)c1ccccc1Br returned XiGFP reactiv 0, Wnt bcat act inconclusive, esBAF inh 69*, CASP6 VEID inh 3, NSD2 HMT inh -1 and MITF TRPM1 HTS 66.
Screening Cn1c2ccccc2c2ncn(CCC3=CCCCC3)c(=O)c21 returned esBAF inh 74*, CASP6 VEID inh -3 and NSD2 HMT inh -2.
O=S(=O)(c1cccc(F)c1)N1CC[C@H]2[C@H](CO)Nc3ccc(C#Cc4cccc(F)c4)cc3[C@H]21 was read as XiGFP reactiv 0.
O=c1c2ccccc2nc2ccc(N3CCOCC3)nn12 was read as Wnt bcat act inconclusive, NSD2 HMT inh 1 and MITF TRPM1 HTS 46.
For C[C@@H]1CN([C@@H](C)CO)C(=O)Cc2cc(NC(=O)Cc3ccccc3)ccc2O[C@H]1CN(C)Cc1ccccc1 the results were XiGFP reactiv 0, esBAF inh 2 and CASP6 VEID inh -2.
For CC(C)(C)C(=O)NNC(=O)c1cc2sccc2s1 the results were XiGFP reactiv 0, Wnt bcat act 41*, CASP6 VEID inh 1, NSD2 HMT inh 14 and MITF TRPM1 HTS -4.
`O=C1c2ccccc2C(=O)c2[nH]cnc21` gave XiGFP reactiv 1, Wnt bcat act 2, esBAF inh -4, CASP6 VEID inh 12, NSD2 HMT inh 0 and MITF TRPM1 HTS -39.
For CN(C)c1ccc2c(c1)[C@H]1C[C@@H](CC(=O)N3CCCCC3)O[C@@H](CO)[C@H]1O2 the results were XiGFP reactiv 0 and CASP6 VEID inh 22.
`CO[C@@H]1CN(C)C(=O)c2cc(NC(=O)c3ccc(F)cc3)ccc2OC[C@@H](C)NC[C@@H]1C` gave XiGFP reactiv 0 and esBAF inh 1.
CCN1[C@H](C(=O)OC)[C@@H](CO)[C@@H]2Cn3c(ccc(-c4cccc(C(=O)N(C)C)c4)c3=O)[C@@H]21 was read as XiGFP reactiv 0, esBAF inh -4 and CASP6 VEID inh 2.
C[C@@H]1CN([C@@H](C)CO)C(=O)Cc2cc(NC(=O)Nc3ccc(C(F)(F)F)cc3)ccc2O[C@@H]1CN(C)C(=O)Nc1ccc2c(c1)OCO2 was read as XiGFP reactiv 0 and esBAF inh 4.
`O=C(Nc1cccc(Cl)c1)Nc1ccc2nccnc2c1` gave XiGFP reactiv 0, Wnt bcat act -1, esBAF inh 97*, CASP6 VEID inh 5, NSD2 HMT inh 1 and MITF TRPM1 HTS 112*.
OC[C@@H]1CN(Cc2ccccc2)C[C@H](n2cnc3c(NCc4ccc(F)cc4)ncnc32)O1 was read as XiGFP reactiv 0, esBAF inh 46*, CASP6 VEID inh 3 and NSD2 HMT inh 14.
CN(C)CC(=O)Nc1ccc2c(c1)[C@H]1C[C@@H](CC(=O)NCc3ccccc3)O[C@H](CO)[C@H]1O2 was read as XiGFP reactiv 1, esBAF inh -2 and CASP6 VEID inh -1.
C[C@H](CO)N1C[C@H](C)[C@@H](CN(C)Cc2ccc(-c3ccccc3)cc2)Oc2c(NC(=O)CCC(F)(F)F)cccc2C1=O was read as XiGFP reactiv 0.
CC(C)CN(C(=O)CCNC(=O)c1ccccc1Cl)C1CCS(=O)(=O)C1 (stereo not drawn) was read as XiGFP reactiv 0, Wnt bcat act 32*, esBAF inh 0, CASP6 VEID inh -2, NSD2 HMT inh 0 and MITF TRPM1 HTS 1.
NS(=O)(=O)c1ccc(NC(=O)/C=C/c2ccco2)cc1 was read as XiGFP reactiv 0, Wnt bcat act 5, CASP6 VEID inh 54*, NSD2 HMT inh 19 and MITF TRPM1 HTS 21.
O=C(Nc1ccc(F)cc1)c1c(Cl)nc2ccccn12 was read as XiGFP reactiv 0, Wnt bcat act 5, esBAF inh 50*, CASP6 VEID inh 2, NSD2 HMT inh -5 and MITF TRPM1 HTS 28.
`COc1ccc(Cl)cc1-c1nc(-c2ccc(Br)o2)no1` gave XiGFP reactiv 0, Wnt bcat act 6, esBAF inh 51* and CASP6 VEID inh 2.
For C[C@@H]1CN([C@@H](C)CO)C(=O)c2cc(Br)cnc2O[C@@H]1CN(C)Cc1ccc(C(=O)O)cc1 the results were XiGFP reactiv -1, esBAF inh -2 and CASP6 VEID inh 3.
Cc1occc1C(=O)N/N=C/C=C/c1ccccc1 was read as XiGFP reactiv 0, Wnt bcat act 3, CASP6 VEID inh 1, NSD2 HMT inh -3 and MITF TRPM1 HTS inconclusive.
Screening Cc1ccc(C(=O)N2CCOCC2)cc1Cl returned Wnt bcat act -1, esBAF inh -5 and NSD2 HMT inh -1.
O=C(Nc1ccc(F)c(Cl)c1)c1cc(C2CCCN(S(=O)(=O)c3cccc4cccnc34)C2)on1 (stereo not drawn) was read as XiGFP reactiv 0, Wnt bcat act 1, esBAF inh 40, CASP6 VEID inh 36* and NSD2 HMT inh -4.
`O=C(NC(=O)c1ccc(F)cc1F)Nc1ccc(Cl)cc1` gave XiGFP reactiv 0, Wnt bcat act 33*, CASP6 VEID inh -1, NSD2 HMT inh -1 and MITF TRPM1 HTS 64.
For Cc1cc(/C=C(\C#N)C(=O)NC2CC2)c(C)[nH]1 the results were XiGFP reactiv 0, Wnt bcat act inconclusive, NSD2 HMT inh -2 and MITF TRPM1 HTS 94*.
For CC(C)(C)c1csc(N/N=C/c2ccc(O)cc2)n1 the results were XiGFP reactiv 0, Wnt bcat act 11, esBAF inh inconclusive, CASP6 VEID inh -1, NSD2 HMT inh 3 and MITF TRPM1 HTS 97*.
CN1C[C@@H]2[C@H](c3ccccc31)[C@H](CO)N2C(=O)Nc1ccccc1 was read as XiGFP reactiv 0 and esBAF inh 6.

Screens as filed in PubChem.
